According to ChEMBL document CHEMBL1799931, “Synthesis, evaluation and metabolic studies of radiotracers containing a 4-(4-[18F]-fluorobenzyl)piperidin-1-yl moiety for the PET imaging of NR2B NMDA receptors” (Eur J Med Chem, 2011):
One block for each compound: values may come before it.

Experiments:
[1] = molecular target: T1, Glutamate NMDA receptor; GRIN1/GRIN2B (Homo sapiens, UniProt Q05586+Q13224); assay: Antagonist activity against NR1a/NR2B receptor transfected in human HEK293 cells assessed as inhibition of NMDA-induced Ca2+ influx; assay type: functional, cell-based
Plasma = assay: Metabolic stability of the compound in rat plasma after 30 mins; assay type: ADME, cell-free; details: 0.5 h
Outline: (§1)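 Rat plasma or liver homogenate (0.450 mL) spiked with ligand at 5-200 mg/L. Samples were deproteinized with acetonitrile immediately or after 30 min at 37 °C, then analysed by HPLC in triplicate injections.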

[2] = molecular target: Voltage-gated inwardly rectifying potassium channel KCNH2 (Homo sapiens, UniProt Q12809); assay: Inhibition of human ERG potassium channel
[3] = Inhibition of alpha-adrenergic receptor
Liver [4] = assay: Metabolic stability of the compound in rat liver homogenate after 30 mins; assay type: ADME, tissue-based; details: tissue homogenate, 0.5 h; outline: as §1
[5] = molecular target: Glutamate NMDA receptor; GRIN1/GRIN2A (Homo sapiens) (UniProt Q05586+Q12879); assay: Antagonist activity against NR1a/NR2A receptor transfected in human HEK293 cells assessed as inhibition of NMDA-induced Ca2+ influx at 10 uM; assay type: functional, cell-based
Outline: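 HEK293 cells co-transfected 1:1 with NR1-1a plus NR2A-GFP or NR2B-GFP, D-APV (100 µM) after transfection, used at 24 h. Cells loaded with Fura-2/AM 45 min at 37 °C, then held in HBBSS with glycine, pH 7.45, at room temperature under perfusion. NMDA 100 µM for 30 s; ligands applied 60 s before and during.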

[6] = molecular target: T1, Glutamate NMDA receptor; GRIN1/GRIN2B; assay: Displacement of [3H]-Ro-256981 from recombinant NR1/NR2B receptor; assay type: protein-complex assay
Mus musculus = assay: Analgesic activity in po dosed mouse assessed as licking behavior measured after 20 to 25 mins by formalin test; assay type: functional, organism-based; details: Mus musculus, po; read-out: ED50
[7] = Half life in rat plasma; assay type: ADME, cell-free
Rattus norvegicus [8] = assay: Analgesic activity against carrageenan-induced mechanical hyperalgesia in iv dosed rat; assay type: functional
Liver [9] = assay: Biodistribution in Sprague-Dawley rat liver at 3.2 to 18.6 MBq, iv after 120 mins by micro PET analysis; assay type: ADME, organism-based; details: in vivo, 2 h
Outline: (§2)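 Male Sprague-Dawley rats (235-310 g) under isoflurane got 18F radiotracer (3.2-18.6 MBq) by tail-vein catheter, n = 3. Dynamic microPET scan for 120 min, then ex vivo tissue counting at 120 min post-injection. Values are %ID/g ± SEM.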

Kidney [10] = assay: Biodistribution in Sprague-Dawley rat kidney at 3.2 to 18.6 MBq, iv after 120 mins by micro PET analysis; assay type: ADME, organism-based; details: in vivo, 2 h; outline: as §2
Muscle tissue [11] = assay: Biodistribution in Sprague-Dawley rat muscle at 3.2 to 18.6 MBq, iv after 120 mins by micro PET analysis; assay type: ADME, organism-based; details: in vivo, 2 h; outline: as §2
Brain [12] = assay: Biodistribution in Sprague-Dawley rat brain at 3.2 to 18.6 MBq, iv after 120 mins by micro PET analysis; assay type: ADME, organism-based; details: in vivo, 2 h; outline: as §2
Lung [13] = assay: Biodistribution in Sprague-Dawley rat lung at 3.2 to 18.6 MBq, iv after 120 mins by micro PET analysis; assay type: ADME, organism-based; details: in vivo, 2 h; outline: as §2
Rattus norvegicus [14] = assay: Biodistribution in Sprague-Dawley rat bladder at 3.2 to 18.6 MBq, iv after 120 mins by micro PET analysis; assay type: ADME, organism-based, Urinary bladder; details: in vivo, 2 h; outline: as §2
Intestine [15] = assay: Biodistribution in Sprague-Dawley rat intestine at 3.2 to 18.6 MBq, iv after 120 mins by micro PET analysis; assay type: ADME, organism-based; details: in vivo, 2 h; outline: as §2
Cerebellum = assay: Biodistribution in Sprague-Dawley rat cerebellum at 3.2 to 18.6 MBq, iv after 120 mins by micro PET analysis; details: in vivo, 2 h
[16] = Metabolic stability in Sprague-Dawley rat plasma assessed as half life by radio thin layer chromatography analysis; assay type: ADME, cell-free
Outline: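 Anesthetized male Sprague-Dawley rats (235-330 g) given radiotracer (3.2-15.1 MBq). Femoral arterial blood was sampled over 90 min and plasma gamma-counted. Plasma was diluted with acetonitrile, centrifuged and run on silica radio-TLC with cold reference, giving parent and radiometabolite fractions.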

Spleen [17] = assay: Biodistribution in Sprague-Dawley rat spleen at 3.2 to 18.6 MBq, iv after 120 mins by micro PET analysis; assay type: ADME, organism-based; details: in vivo, 2 h; outline: as §2
[18] = Biodistribution in Sprague-Dawley rat fat at 3.2 to 18.6 MBq, iv after 120 mins by micro PET analysis; assay type: ADME, organism-based, Adipose tissue; details: in vivo, 2 h; outline: as §2
Thymus [19] = assay: Biodistribution in Sprague-Dawley rat thymus at 3.2 to 18.6 MBq, iv after 120 mins by micro PET analysis; assay type: ADME, organism-based; details: in vivo, 2 h; outline: as §2
Pancreas [20] = assay: Biodistribution in Sprague-Dawley rat pancreas at 3.2 to 18.6 MBq, iv after 120 mins by micro PET analysis; assay type: ADME, organism-based; details: in vivo, 2 h; outline: as §2
Bone [21] = assay: Biodistribution in Sprague-Dawley rat bone at 3.2 to 18.6 MBq, iv after 120 mins by micro PET analysis; assay type: ADME, organism-based, Bone element; details: in vivo, 2 h; outline: as §2
[22] = Biodistribution in Sprague-Dawley rat urine at 3.2 to 18.6 MBq, iv after 120 mins by micro PET analysis; assay type: ADME, organism-based; details: in vivo, 2 h; outline: as §2
Heart [23] = assay: Biodistribution in Sprague-Dawley rat heart at 3.2 to 18.6 MBq, iv after 120 mins by micro PET analysis; assay type: ADME, organism-based; details: in vivo, 2 h; outline: as §2
Hippocampus = assay: Biodistribution in Sprague-Dawley rat hippocampus at 3.2 to 18.6 MBq, iv after 120 mins by micro PET analysis; details: in vivo, 2 h
Liver [24] = assay: Biodistribution in Sprague-Dawley rat liver at 3.2 to 18.6 MBq, iv after 90 mins by micro PET analysis; assay type: ADME, organism-based; details: in vivo, 1.5 h
Outline: (§3)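 Male Sprague-Dawley rats (235-310 g) under isoflurane got 18F radiotracer (3.2-18.6 MBq) by tail-vein catheter, n = 2. Dynamic microPET scan for 90 min, then ex vivo tissue counting at 90 min post-injection. Values are %ID/g ± SEM.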

Rattus norvegicus [25] = assay: Biodistribution in Sprague-Dawley rat cartilage at 3.2 to 18.6 MBq, iv after 90 mins by micro PET analysis; assay type: ADME, organism-based, Cartilage tissue; details: in vivo, 1.5 h; outline: as §3
Spleen [26] = assay: Biodistribution in Sprague-Dawley rat spleen at 3.2 to 18.6 MBq, iv after 90 mins by micro PET analysis; assay type: ADME, organism-based; details: in vivo, 1.5 h; outline: as §3
Lung [27] = assay: Biodistribution in Sprague-Dawley rat lung at 3.2 to 18.6 MBq, iv after 90 mins by micro PET analysis; assay type: ADME, organism-based; details: in vivo, 1.5 h; outline: as §3
Thymus [28] = assay: Biodistribution in Sprague-Dawley rat thymus at 3.2 to 18.6 MBq, iv after 90 mins by micro PET analysis; assay type: ADME, organism-based; details: in vivo, 1.5 h; outline: as §3
[29] = Biodistribution in Sprague-Dawley rat urine at 3.2 to 18.6 MBq, iv after 90 mins by micro PET analysis; assay type: ADME, organism-based; details: in vivo, 1.5 h; outline: as §3
Muscle tissue [30] = assay: Biodistribution in Sprague-Dawley rat muscle at 3.2 to 18.6 MBq, iv after 90 mins by micro PET analysis; assay type: ADME, organism-based; details: in vivo, 1.5 h; outline: as §3
Heart [31] = assay: Biodistribution in Sprague-Dawley rat heart at 3.2 to 18.6 MBq, iv after 90 mins by micro PET analysis; assay type: ADME, organism-based; details: in vivo, 1.5 h; outline: as §3
Kidney [32] = assay: Biodistribution in Sprague-Dawley rat kidney at 3.2 to 18.6 MBq, iv after 90 mins by micro PET analysis; assay type: ADME, organism-based; details: in vivo, 1.5 h; outline: as §3
Pancreas [33] = assay: Biodistribution in Sprague-Dawley rat pancreas at 3.2 to 18.6 MBq, iv after 90 mins by micro PET analysis; assay type: ADME, organism-based; details: in vivo, 1.5 h; outline: as §3
Rattus norvegicus [34] = assay: Biodistribution in Sprague-Dawley rat bladder at 3.2 to 18.6 MBq, iv after 90 mins by micro PET analysis; assay type: ADME, organism-based, Urinary bladder; details: in vivo, 1.5 h; outline: as §3
Intestine [35] = assay: Biodistribution in Sprague-Dawley rat intestine at 3.2 to 18.6 MBq, iv after 90 mins by micro PET analysis; assay type: ADME, organism-based; details: in vivo, 1.5 h; outline: as §3
Bone [36] = assay: Biodistribution in Sprague-Dawley rat bone at 3.2 to 18.6 MBq, iv after 90 mins by micro PET analysis; assay type: ADME, organism-based, Bone element; details: in vivo, 1.5 h; outline: as §3
Brain [37] = assay: Biodistribution in Sprague-Dawley rat brain at 3.2 to 18.6 MBq, iv after 90 mins by micro PET analysis; assay type: ADME, organism-based; details: in vivo, 1.5 h; outline: as §3
[38] = Biodistribution in Sprague-Dawley rat fat at 3.2 to 18.6 MBq, iv after 90 mins by micro PET analysis; assay type: ADME, organism-based, Adipose tissue; details: in vivo, 1.5 h; outline: as §3

T1 sequence (Q13224 whole entry, other chains not shown): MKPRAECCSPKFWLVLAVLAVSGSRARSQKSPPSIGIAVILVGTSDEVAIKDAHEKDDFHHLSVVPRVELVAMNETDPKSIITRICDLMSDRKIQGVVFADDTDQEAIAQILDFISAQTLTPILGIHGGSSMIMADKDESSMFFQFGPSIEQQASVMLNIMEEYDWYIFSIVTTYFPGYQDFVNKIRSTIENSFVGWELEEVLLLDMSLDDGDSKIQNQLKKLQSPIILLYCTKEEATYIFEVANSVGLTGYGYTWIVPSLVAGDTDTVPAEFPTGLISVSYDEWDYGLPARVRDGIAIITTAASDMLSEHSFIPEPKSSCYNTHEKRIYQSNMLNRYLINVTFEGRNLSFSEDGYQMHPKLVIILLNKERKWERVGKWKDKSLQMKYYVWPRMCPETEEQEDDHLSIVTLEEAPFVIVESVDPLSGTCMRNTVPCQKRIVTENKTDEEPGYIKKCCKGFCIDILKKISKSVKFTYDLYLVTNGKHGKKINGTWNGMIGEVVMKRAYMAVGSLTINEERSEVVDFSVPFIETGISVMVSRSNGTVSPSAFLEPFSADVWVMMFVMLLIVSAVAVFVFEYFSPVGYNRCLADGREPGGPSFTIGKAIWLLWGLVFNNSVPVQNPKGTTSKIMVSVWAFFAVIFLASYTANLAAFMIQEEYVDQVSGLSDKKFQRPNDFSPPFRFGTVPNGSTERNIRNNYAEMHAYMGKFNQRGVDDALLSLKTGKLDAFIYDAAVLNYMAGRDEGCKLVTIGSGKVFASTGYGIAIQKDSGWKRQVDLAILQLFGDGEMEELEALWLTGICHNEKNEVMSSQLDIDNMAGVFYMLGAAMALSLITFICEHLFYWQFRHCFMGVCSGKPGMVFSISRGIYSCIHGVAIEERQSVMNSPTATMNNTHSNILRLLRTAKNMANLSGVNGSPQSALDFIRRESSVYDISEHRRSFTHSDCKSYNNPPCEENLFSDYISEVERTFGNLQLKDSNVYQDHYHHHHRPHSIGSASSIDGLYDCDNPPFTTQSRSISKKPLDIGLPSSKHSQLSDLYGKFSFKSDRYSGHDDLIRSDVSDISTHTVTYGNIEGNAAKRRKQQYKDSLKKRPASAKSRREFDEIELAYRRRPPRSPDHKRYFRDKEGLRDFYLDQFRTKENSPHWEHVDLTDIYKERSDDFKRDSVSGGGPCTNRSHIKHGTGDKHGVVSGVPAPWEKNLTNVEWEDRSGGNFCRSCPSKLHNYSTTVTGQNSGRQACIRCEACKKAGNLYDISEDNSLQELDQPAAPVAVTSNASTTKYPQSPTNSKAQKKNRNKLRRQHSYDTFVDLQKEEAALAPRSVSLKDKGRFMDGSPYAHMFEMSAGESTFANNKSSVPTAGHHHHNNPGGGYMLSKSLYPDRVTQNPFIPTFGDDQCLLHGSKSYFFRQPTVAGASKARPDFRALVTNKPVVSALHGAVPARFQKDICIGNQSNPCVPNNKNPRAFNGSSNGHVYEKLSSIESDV
Sequence of Voltage-gated inwardly rectifying potassium channel KCNH2 (Q12809 whole entry): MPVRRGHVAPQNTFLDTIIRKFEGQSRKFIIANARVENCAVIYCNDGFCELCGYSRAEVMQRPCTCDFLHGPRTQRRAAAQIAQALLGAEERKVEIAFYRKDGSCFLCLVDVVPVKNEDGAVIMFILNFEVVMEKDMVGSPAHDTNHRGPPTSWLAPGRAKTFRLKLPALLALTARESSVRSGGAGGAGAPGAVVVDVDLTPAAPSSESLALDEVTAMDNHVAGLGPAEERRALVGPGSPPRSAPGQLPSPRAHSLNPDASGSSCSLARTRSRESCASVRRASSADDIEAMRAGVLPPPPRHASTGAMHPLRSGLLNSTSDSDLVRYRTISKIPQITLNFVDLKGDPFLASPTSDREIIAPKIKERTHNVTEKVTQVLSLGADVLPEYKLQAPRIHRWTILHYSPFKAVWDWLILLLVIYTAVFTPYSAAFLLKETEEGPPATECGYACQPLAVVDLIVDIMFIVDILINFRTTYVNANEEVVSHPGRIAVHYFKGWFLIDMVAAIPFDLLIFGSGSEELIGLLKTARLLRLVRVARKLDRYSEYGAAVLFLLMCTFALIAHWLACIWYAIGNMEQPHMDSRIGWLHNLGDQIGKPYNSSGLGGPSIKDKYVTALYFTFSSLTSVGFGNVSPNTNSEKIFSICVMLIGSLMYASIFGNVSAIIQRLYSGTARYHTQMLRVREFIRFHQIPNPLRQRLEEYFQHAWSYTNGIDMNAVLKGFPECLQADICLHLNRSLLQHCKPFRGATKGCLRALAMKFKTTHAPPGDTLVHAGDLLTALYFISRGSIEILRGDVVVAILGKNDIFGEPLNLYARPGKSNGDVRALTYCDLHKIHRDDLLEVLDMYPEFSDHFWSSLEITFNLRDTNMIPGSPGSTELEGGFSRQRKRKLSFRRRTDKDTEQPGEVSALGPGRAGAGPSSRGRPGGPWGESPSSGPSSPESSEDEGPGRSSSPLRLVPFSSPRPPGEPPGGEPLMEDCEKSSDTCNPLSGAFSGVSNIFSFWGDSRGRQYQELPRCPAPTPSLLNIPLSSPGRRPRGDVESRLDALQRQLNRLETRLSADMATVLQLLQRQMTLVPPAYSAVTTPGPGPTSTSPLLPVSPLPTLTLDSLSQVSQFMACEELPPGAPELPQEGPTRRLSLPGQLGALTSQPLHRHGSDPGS

Compound: CS(=O)(=O)Nc1ccc2[nH]c(CN3CCC(Cc4ccc(F)cc4)CC3)nc2c1
IC50 [1]: 57.7 nM

Compound: O=C(Nc1ccc2nc(O)oc2c1)C(=O)N1CCC(Cc2ccccc2)CC1
IC50 [6]: 4 nM
ED50 (Mus musculus): 0.5 mg/kg

Compound: [18F]c1ccc(CC2CCNCC2)cc1
Drug uptake (Liver [24]): 2.307 % ID/g
Drug uptake (Rattus norvegicus [25]): 2.312 % ID/g
Drug uptake (Spleen [26]): 0.322 % ID/g
Drug uptake (Lung [27]): 0.507 % ID/g
Drug uptake (Thymus [28]): 0.187 % ID/g
Drug uptake [29]: 10.125 % ID/g
Drug uptake (Muscle tissue [30]): 0.145 % ID/g
Drug uptake (Heart [31]): 0.135 % ID/g
half-life [16]: 10 min
Drug uptake (Kidney [32]): 1.206 % ID/g
Drug uptake (Pancreas [33]): 0.285 % ID/g
Drug uptake (Rattus norvegicus [34]): 0.542 % ID/g
Drug uptake (Intestine [35]): 0.902 % ID/g
Drug uptake (Bone [36]): 0.75 % ID/g
Drug uptake (Brain [37]): 0.395 % ID/g
Drug uptake [38]: 0.052 % ID/g

Compound: O=C1Cc2cc(NC(=O)C(=O)N3CCC(Cc4ccc(F)cc4)CC3)ccc2N1
IC50 [1]: 830 nM
inhibition [5]: 14.5%

Compound: O=C(Nc1ccc2[nH]c(=O)sc2c1)C(=O)N1CCC(Cc2ccc(F)cc2)CC1
IC50 [1]: 840 nM
inhibition [5]: 13.2%

Compound: O=C(Nc1ccc2[nH]c(O)nc2c1)C(=O)N1CCC(Cc2ccc(F)cc2)CC1
IC50 [6]: 5 nM
ED50 (Mus musculus): 0.5 mg/kg

Now from value to compound, other results behind:

Stability (Plasma): Stable
IC50 [3]: 620 nM
IC50 [1]: 47.3 nM
Stability (Liver [4]): Stable
inhibition [5]: 10.5%
Compound: Oc1ccc2[nH]c(CN3CCC(Cc4ccc(F)cc4)CC3)nc2c1
IP [2]: 500 nM

half-life [7]: > 480 min
IC50 [1]: 209 nM
Compound: Oc1ccc2nc(CN3CCC(Cc4ccccc4)CC3)[nH]c2c1
ED50 (Rattus norvegicus [8]): 3.3 mg/kg

Drug uptake (Liver [9]): 2.255 % ID/g
Drug uptake (Kidney [10]): 0.384 % ID/g
Drug uptake (Muscle tissue [11]): 0.044 % ID/g
Drug uptake (Brain [12]): 0.035 % ID/g
Drug uptake (Lung [13]): 0.445 % ID/g
Drug uptake (Rattus norvegicus [14]): 0.373 % ID/g
Drug uptake (Intestine [15]): 0.188 % ID/g
Drug uptake (Cerebellum): 0.035 % ID/g
half-life [16]: 35 min
Drug uptake (Spleen [17]): 0.305 % ID/g
Drug uptake [18]: 0.098 % ID/g
Drug uptake (Thymus [19]): 0.225 % ID/g
Drug uptake (Pancreas [20]): 0.391 % ID/g
Drug uptake (Bone [21]): 1.576 % ID/g
Drug uptake [22]: 1.327 % ID/g
Drug uptake (Heart [23]): 0.068 % ID/g
Drug uptake (Hippocampus): 0.037 % ID/g
Compound: Oc1ccc2[nH]c(CN3CCC(Cc4ccc([18F])cc4)CC3)nc2c1
